The species entered for test [1] is Macaca mulatta. Briefly: Binding affinity to rhesus monkey DAT. In a few lines: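 Monkey striatal tissue; each compound tested 2–5 times. Competition binding used a fixed radioligand concentration against a range of test-drug concentrations.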
Test [2] has as its target Sodium-dependent dopamine transporter (Homo sapiens) (UniProt Q01959). Briefly: Displacement of [3H]WIN 35,428 from human dopamine active transporter. In a few lines:
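A fixed radioligand concentration was run against a range of test-drug concentrations, and IC50 was read. Racemic compounds. Values are means of two or more independent experiments, each in triplicate.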

Test [3] is filed under the species Homo sapiens. The test can be described thus: Selectivity ratio of IC50 for human DAT to IC50 for human SERT.

Molecules are shown by their SMILES.

Sodium-dependent dopamine transporter (Homo sapiens), sequence (Q01959 whole entry): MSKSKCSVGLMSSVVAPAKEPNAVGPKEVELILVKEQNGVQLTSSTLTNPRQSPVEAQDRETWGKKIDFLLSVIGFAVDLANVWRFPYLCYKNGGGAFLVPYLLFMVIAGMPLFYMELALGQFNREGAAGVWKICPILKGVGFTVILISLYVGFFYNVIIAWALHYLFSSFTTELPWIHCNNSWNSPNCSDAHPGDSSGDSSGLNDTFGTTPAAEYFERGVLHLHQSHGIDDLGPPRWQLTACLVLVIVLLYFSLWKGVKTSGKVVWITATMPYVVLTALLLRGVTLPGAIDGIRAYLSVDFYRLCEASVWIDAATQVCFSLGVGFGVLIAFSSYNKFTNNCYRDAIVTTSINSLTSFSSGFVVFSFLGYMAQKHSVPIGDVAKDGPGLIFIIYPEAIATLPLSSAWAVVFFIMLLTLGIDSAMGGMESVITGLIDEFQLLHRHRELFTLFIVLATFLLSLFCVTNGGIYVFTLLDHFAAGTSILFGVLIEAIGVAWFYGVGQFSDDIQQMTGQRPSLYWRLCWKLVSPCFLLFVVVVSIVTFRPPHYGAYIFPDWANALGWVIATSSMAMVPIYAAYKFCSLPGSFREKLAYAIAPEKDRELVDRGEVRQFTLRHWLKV

Compound `COC(=O)[C@H]1[C@@H](c2ccc(F)cc2)C[C@@H]2CC[C@H]1N2C` yielded an Activity in test [1] of 12.9 nM.
Regarding `COC(=O)[C@@H]1C2CCC(C[C@@H]1c1cc3ccccc3[nH]1)O2` (mixture of isomers), in test [2], the inhibition entry was “Dose-dependent effect”. Further, in test [3], the Ratio IC50 is 0.2.
For `COC(=O)[C@@H]1C2CCC(C[C@@H]1c1ccc(-c3cccn3C)cc1)O2` (mixture of isomers), in that order: “Dose-dependent effect” and more than 2.
For `COC(=O)[C@@H]1C2CCC(C[C@@H]1c1ccc(-c3ccco3)cc1)O2` (mixture of isomers), in that order: “Dose-dependent effect” and 2.
For `COC(=O)[C@@H]1C2CCC(C[C@H]1c1cc3ccccc3s1)O2` (mixture of isomers), in test [2], the inhibition entry is “Dose-dependent effect”.
As to `COC(=O)[C@@H]1C2CCC(C[C@H]1c1ccc(-c3cccn3C)cc1)O2` (mixture of isomers), the inhibition result in test [2] was “Dose-dependent effect”. Moreover, the Ratio IC50 in test [3] is more than 2.5.
On the same counts, the results for `COC(=O)[C@@H]1C2CCC(C[C@H]1c1ccc(-c3ccco3)cc1)O2` (mixture of isomers) are “Dose-dependent effect” and 4.
For `COC(=O)[C@@H]1C2CCC(C[C@H]1c1ccc(-c3cccs3)cc1)O2` (mixture of isomers), in that order: “Dose-dependent effect” and 10.
On to `COC(=O)[C@@H]1C2CCC(C[C@H]1c1ccc(-c3nccs3)cc1)O2` (mixture of isomers), for which, in test [2], the inhibition entry is “Dose-dependent effect”. The Ratio IC50 in test [3] was more than 7.
Take `COC(=O)[C@@H]1C2CCC(C[C@H]1c1cccs1)O2` (mixture of isomers): the inhibition entry in test [2] is “Dose-dependent effect”. Besides, the Ratio IC50 in test [3] is 1.
As to `COC(=O)[C@H]1C2CCC(C[C@@H]1c1cc3ccccc3[nH]1)O2` (mixture of isomers), the inhibition result in test [2] is “Dose-dependent effect”. Moreover, the Ratio IC50 in test [3] turned out to be 0.4.
Consider `COC(=O)[C@H]1C2CCC(C[C@@H]1c1cc3ccccc3s1)O2` (mixture of isomers), for which the inhibition result in test [2] is “Dose-dependent effect”.
With `COC(=O)[C@H]1C2CCC(C[C@@H]1c1cccs1)O2` (mixture of isomers), the inhibition result in test [2] was “Dose-dependent effect”. The Ratio IC50 in test [3] came to 1.
Take `COC(=O)[C@H]1C2CCC(C[C@H]1c1cc3ccccc3[nH]1)O2` (mixture of isomers): in test [2], the inhibition result was “Dose-dependent effect”. For the same compound, the Ratio IC50 in test [3] was less than 0.3.
On to `COC(=O)[C@H]1C2CCC(C[C@H]1c1cc3ccccc3o1)O2` (mixture of isomers), for which the inhibition result in test [2] is “Dose-dependent effect”. Further, the Ratio IC50 in test [3] was less than 0.04.
For `COC(=O)[C@H]1C2CCC(C[C@H]1c1ccc(-c3ccccc3)o1)O2` (mixture of isomers), in that order: “Dose-dependent effect” and less than 2.
For `COC(=O)[C@H]1C2CCC(C[C@H]1c1cccc(-c3nccs3)c1)O2` (mixture of isomers), in that order: “Dose-dependent effect” and 1.
On the same counts, the results for `COC(=O)C1=C(c2cc3ccccc3o2)CC2CCC1O2` (racemic) are “Dose-dependent effect” and less than 0.1.
Take `COC(=O)C1=C(c2cc3ccccc3s2)CC2CCC1O2` (racemic): in test [2], the inhibition entry was “Dose-dependent effect”. Moreover, the Ratio IC50 in test [3] was less than 0.004.
Regarding `COC(=O)C1=C(c2ccc(-c3ccccc3)n2C)CC2CCC1O2` (racemic), the inhibition result in test [2] was “Dose-dependent effect”. Moreover, the Ratio IC50 in test [3] stood at 1.
Regarding `COC(=O)C1=C(c2ccc(-c3ccccc3)o2)C[C@@H]2CC[C@H]1O2` (racemic), the inhibition result in test [2] was “Dose-dependent effect”. The Ratio IC50 in test [3] was 1.
For `COC(=O)C1=C(c2ccc(-c3ccccc3)s2)CC2CCC1O2` (racemic), in that order: “Dose-dependent effect” and 1.
`COC(=O)C1=C(c2cccc(-c3cccn3C)c2)CC2CCC1O2` (racemic): in test [2], the inhibition result was “Dose-dependent effect”. The Ratio IC50 in test [3] is more than 14.
For `COC(=O)C1=C(c2ccco2)C[C@@H]2CC[C@H]1O2` (racemic), in that order: “Dose-dependent effect” and 1.
With `COC(=O)C1=C(c2cccs2)C[C@@H]2CC[C@H]1O2` (racemic), the inhibition entry in test [2] is “Dose-dependent effect”. For the same compound, the Ratio IC50 in test [3] came to 1.
Consider `O=C1C2=C(CC3CCC2O3)c2cc3ccccc3n21` (racemic), for which the inhibition result in test [2] is “Dose-dependent effect”. Moreover, the Ratio IC50 in test [3] worked out at 1.

The record behind these values is ChEMBL document CHEMBL2010703, “Synthesis and structure-activity relationship studies of 3-biaryl-8-oxabicyclo[3.2.1]octane-2-carboxylic acid methyl esters” (Bioorg Med Chem, 2012).
